Apaf-1 act: human Apaf-1 activation; O14727; Apaf-1 apoptosome caspase-3 activation, DEVD-Rh110 fluorescence; active compounds read low; activity change, negative = activation, % at 20 µM; actives 0.31% (n = 330,000); AID 489031;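 active = activity change at or below -40% at 20 µM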
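Schedule: 30 min preincubation, 50 min reaction, room temperature / System: biochemical Apaf-1 apoptosome reconstitution / Medium: 20 mM HEPES pH 7.5 with CHAPS, BSA / Evaluation: Caspase-3 cleavage activity downstream of Apaf-1 activation / Detection: Caspase-3-released Rh110 fluorescence, 540 nm emission, 480 nm excitation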
Rh110 interf act: interferes with Rh110 fluorescence, flagging false Apaf-1 activators | shares compounds with Apaf-1 act | Rh110 fluorescence interference, quenched caspase reaction, Ex480/Em540 | fluorescence interference (activity change), % at 20 µM, hits read low | 980 tested, under 10 active;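 active = mean activity change at or below -40% when tested at 20 µM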
Apaf-1 act conf2: Apaf-1 (human) activation, single-dose confirmed. actives 5% (n = 980). shares compounds with Apaf-1 act. reconstituted apoptosome caspase-3 activity, DEVD-Rh110 fluorescence; active compounds read low. activity change, negative = activation, % at 20 µM;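 active = mean activity change at or below -40%, meaning activation of 40% or more, at 20 µM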
Active calls of the source: *; · = not tested or not shown. Only a sample is shown.

SMILES	Apaf-1 act	Rh110 interf act	Apaf-1 act conf2
CCN(Cc1ccccc1)C(=O)C1CCC(CNc2c(N3CCOCC3)c(=O)c2=O)CC1 (stereo not given)	-410.3*	9.9	0.9
O=C(COC(=O)c1cc(S(=O)(=O)N2CCc3ccccc3C2)ccc1Cl)NCc1ccco1	42.6	·	·
COc1ccc(S(=O)(=O)N/N=C\c2ccc3c(c2)OCO3)c(OC)c1	-119.5*	0.1	5.7
Cn1c(SCc2ccc(F)cc2)nnc1-c1cnccn1	-155.9*	4.1	9.1
COc1cc(NC(C)CCCN)c2ncccc2c1Oc1ccccc1 (stereo not given)	70.0	·	·
COCCNC(=O)c1c(N)n(CCCn2ccnc2)c2nc3ccccc3nc12	93.9	·	·
COc1cc(C2Nc3cccc4cccc(c34)N2)cc(OC)c1OC(C)=O	40.6	·	·
COC(=O)CCC(=O)OC1(C)C(=O)C2=CN(CCCCO)C(c3ccc(OC)cc3)=CC2=C(Br)C1=O (stereo not given)	80.2	·	·
COc1cc(/C=C/c2nc(N)nc(-c3ccccc3O)n2)cc(OC)c1OC	-517.1*	14.1	17.4
N#Cc1c(/N=C/c2ccco2)sc2c1CCCCC2	-169.2*	1.5	22.0
CCOC(=O)C1=C(COCCN)NC(C)=C(C(=O)OC)C1c1ccccc1Cl (stereo not given)	39.5	·	·
COc1ccc(NC(=O)CCn2c(=S)[nH]c3ccccc3c2=O)cc1	85.7	·	·
Cc1ccc(C)n1-c1nnc(N2CCC(C(=O)NCCCN3CC(C)CC(C)C3)CC2)s1 (stereo not given)	-402.0*	5.5	13.9
CCc1cccc(C)c1NC(=S)NCc1ccc2c(c1)cc(C)n2C	54.6	·	·
CC(=O)c1ccc(NC(=O)c2cnsn2)cc1	-409.7*	5.2	11.9
COc1ccccc1-n1ccnc1SCC(=O)NCc1ccco1	-146.0*	16.5	18.8
COc1ccc2sc(-c3ccccc3OC)c(-c3ccc(OCCN(C)C)cc3)c2c1	65.0	·	·
O=S(=O)(Nc1ccc(O)c2ccccc12)c1ccc(Br)cc1	57.3	·	·
CCCCNC(=O)C(C)N(CCN(C)C)C(=O)CCCN1C(=O)NC(c2ccc([N+](=O)[O-])cc2)C(C(=O)OCc2ccccc2)=C1C (stereo not given)	45.3	·	·
CCc1ccc(NC2=CC(=O)C(=O)c3ccccc32)cc1	91.7	·	·
O=C1Cc2ccccc2C(=O)N1CCc1ccccc1	79.0	·	·
CCOC(=O)N1CCC(NC(=O)CCC(=O)N2CCOc3ccccc32)CC1	-304.6*	4.0	7.8
Cc1cc(NC(=O)CCSc2ccccc2)ccc1Br	-65.0*	15.1	22.0
C=C(C)C(=O)Nc1cccc(C2=NOC3(C2)C[C@@H](C(N)=O)N(C(=O)c2ccc(OC)cc2)C3)c1 (stereo not given in full)	-339.8*	·	·
CCOc1cc(NCc2ccccc2)c2ncn(C(C)C)c2c1	41.7	·	·
SMILES	Apaf-1 act	Rh110 interf act	Apaf-1 act conf2
CCOc1cc2c(C#N)c(N3CCCCC3)nc(N)c2c(N)n1	96.8	·	·
COc1ccccc1N1C(=O)N(C(C)=O)C2C1Nc1ccccc1N2C (stereo not given)	82.8	·	·
C#CCOCCOCCOCCNc1nc(N2CCN(C(=O)CCCCCCCCCCNC(=O)[C@H](CO)n3cc(CCCCCN)nn3)CC2)nc(N2CCN(C(=O)CCCCCCCCCCNC(=O)[C@H](CCCN=C(N)N)n3cc(C[C@@H](C)CC)nn3)CC2)n1	60.9	·	·
CCOc1ccccc1N1CCN(C(=O)C2c3ccccc3Oc3ccccc32)CC1	40.9	·	·
O=C(/C=C/c1ccoc1)c1ccccc1O	-133.5*	-0.9	9.0
NC(CO)C(=O)NNCc1ccc(O)c(O)c1O (stereo not given)	50.9	·	·
Cc1ccccc1NC1=C/C(=N\S(=O)(=O)c2cccs2)c2ccccc2C1=O	97.0	·	·
Cc1ccc(S(=O)(=O)/N=C2\C(=O)c3ccccc3C([O-])=C2n2cc[n+](CCC(C)C)c2)cc1	57.1	·	·
CC(NC(=O)c1ccco1)C(=O)OCc1cccc(C(F)(F)F)c1 (stereo not given)	-50.0*	-0.2	8.6
CCCCn1c(NC(=O)c2ccccc2Cl)c(C#N)c2nc3ccccc3nc21	92.7	·	·
O=S(=O)(NCC(Nc1ccccc1)c1ccccc1)c1ccc(Cl)cc1 (stereo not given)	-244.9*	7.8	17.8
O=[N+]([O-])c1c(NCCCO)cc(Sc2nc3ccccc3s2)c2nonc12	97.8	·	·
CN(C)CCCN(C(=O)c1ccco1)c1nc2ccc(F)cc2s1	-98.5*	5.6	9.8
O=C(C[n+]1cccc(C(=O)N/N=C/c2ccc(Br)cc2)c1)c1ccccc1	49.5	·	·
